# L major viab – Leishmania major promastigote growth inhibition; Leishmania major promastigotes, resazurin fluorescence viability; 9% of 200,000 active; inhibition, % at 10 µM; AID 1063; in the data active = inhibition above about 50%;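 also: promastigotes grown with compound for 44 hours at 28 °C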
# T cruzi repl – blocks replication of Trypanosoma cruzi; T. cruzi beta-gal in NIH3T3, luminescence, 90 h; inhibition, % (no concentration beside the values); 1.4% of 300,000 active; AID 1885;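 active = mean inhibition across valid replicates above about 55%, limit read from the data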;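 also: signal also drops with host cell toxicity which is not excluded here; higher percent means less beta-gal luminescence so fewer parasites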
#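 Assay system: NIH/3T3 host cells with β-galactosidase reporter T. cruzi; input: 5,000 host fibroblasts per well; compound: single 50 nL compound addition per well in DMSO; timing: ≥90 h infection period, 3 h prior cell attachment; measured by: GalScreen β-gal luminescence, detergent lysis, 60 min; evaluation: percent inhibition of parasite-derived β-gal signal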
# HSF1 inhib – HSF1 inhibition. NIH3T3-HGL HSE-luciferase, MG132-induced, luminescence 8 h; hits give low values. activity change, negative = inhibition, % at 7.5 µM (by protocol). 0.77% of 300,000 active. AID 2098;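 active = more than half of replicate wells show activity change below -50%, luminescence cut by over half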;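 also: luciferase reports HSF-1 transcriptional activity via heat shock element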
# Hsp70 activator – transcriptional activators of Hsp70; 0.04% of 200,000 active; HeLa Hsp70 promoter luciferase reporter, luminescence; scaled: vehicle 0, proteasome-inhibitor control 100%; AID 1203; activation, % at 10 µM;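 active = activation above the mean across all tested compounds plus 3 SD, cutoff set per campaign, cut at about 5.5% in these data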
# HSF1 activator – increases HSF-1 driven luciferase reporter signal. 1.7% of 300,000 active. activation, % at 9 µM. NIH3T3-HGL HSF-1 luciferase reporter, MG132, 8 h; 100% = twice DMSO control signal;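 active = mean replicate activation of at least 50% with a set share of replicates each reaching 50%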
# Numbers stand for hits; i = inactive; ? = inconclusive; nt = no result given. The entries come from a sample that favours hits as a whole.
SMILES,L major viab,T cruzi repl,HSF1 inhib,Hsp70 activator,HSF1 activator
COc1ccc(NC(=O)C(=O)NCCN2CCN(C(=O)c3ccco3)CC2)cc1,i,i,i,i,i
O=C(N/N=C/c1ccc([N+](=O)[O-])cc1)c1ccc(COc2ccccc2-c2ccccc2)cc1,89.8,60.5,i,i,i
O=C(/C=C/c1ccc(F)cc1)NCCCn1ccnc1,nt,i,i,nt,i
CCOc1ccc(NC(=O)CSc2nnc(CCNC(=O)c3ccc(OC)cc3)n2C)cc1,i,i,i,i,i
CC1CCN(CCCn2c(=S)[nH]c3ccccc3c2=O)CC1,99.8,i,i,i,i
Cc1ccccc1N(C(=O)CNC(=O)c1ccco1)C(C(=O)NC1CCCCC1)c1cccnc1 (stereo not given),nt,i,i,nt,i
Cc1nn(-c2ccccc2)c(Cl)c1/C=C/C(=O)c1ccccc1,69,i,i,i,i
CCN(CC)c1ccc(NC(=O)c2ccc(=O)[nH]c2)cc1S(=O)(=O)Nc1ccccc1OC,i,i,i,i,i
Cc1ccn2c(C(=O)N/N=C\c3ccc4c(c3)OCO4)c(C)nc2c1,84.8,i,i,i,i
C/C(=N\NC(=O)c1cc(-c2ccncc2)nc2ccccc12)c1ccc(OC(F)F)cc1,89,i,i,i,i
CCCn1c(=O)c2ccccc2n2c(SCc3cc(=O)oc4ccc5ccccc5c34)nnc12,62,i,i,i,i
CCOC(=O)N1CCN(CC(O)COC(CC)c2ccccc2)CC1 (stereo not given),91,i,i,i,i
COc1cc(C(=O)NCC(c2ccccc2)N(C)C)ccc1OCC(=O)N1CCOCC1 (stereo not given),i,i,i,i,i
COc1cc(S(=O)(=O)N(Cc2cccs2)CC2CCCO2)ccc1-n1cnnn1 (stereo not given),55,i,i,i,i
Cc1occc1C(=O)N/N=C/c1ccc(OCc2ccccc2)cc1,nt,i,i,nt,53.3
COc1ccc(OC)c(C(=O)NC2CC(C)(C)Cc3c2cnn3-c2ccccc2)c1 (stereo not given),nt,i,i,nt,i
Cc1cc(Br)ccc1OCCn1ccnc1,72.1,i,i,i,i
COc1ccc(CCC(=O)Nc2cccc(Cl)c2)cc1,i,i,i,i,i
COc1cc(NS(=O)(=O)c2cc(C)ccc2OC)c(OC)cc1Cl,99,i,i,i,67
Cc1ccc(S(=O)(=O)NCCCN2CCOCC2)cc1C,88.5,i,i,i,i
CCCCn1c(=O)c(CCC(=O)OCC(=O)NC(=O)NCCOC)nc2ccccc21,i,i,i,i,i
O=C(CCNC(=O)c1ccc([N+](=O)[O-])cc1)Nc1nccs1,i,i,i,i,i
COc1ccc(OC)c(Nc2nc(-c3sc(C)nc3C)cs2)c1,i,i,i,i,i
Cn1cc(C(=O)N/N=C/c2ccc(Br)c([N+](=O)[O-])c2)c2ccccc21,nt,i,i,nt,55
CC(=O)NC1(C(F)(F)F)NC(=O)N(c2ccc(F)cc2)C1=O (stereo not given),i,i,i,i,i
SMILES,L major viab,T cruzi repl,HSF1 inhib,Hsp70 activator,HSF1 activator
Cc1ccc(-n2sc3ccccc3c2=O)cc1S(=O)(=O)N1CCCCC1,89.1,77.6,i,i,i
COC(=O)c1ccc(CNC(=O)CN(CCC(C)C)S(=O)(=O)c2ccc3c(c2)OCCO3)cc1,56,i,i,i,i
CCOc1ccc(OCc2cccc(C(=O)N/N=C/c3cccnc3)c2)cc1,58.1,i,?,i,i
COc1ccc(C(=O)Nc2ccccc2C(=O)NC(Cc2ccc(O)cc2)C(=O)NNC(=O)c2ccccc2)cc1 (stereo not given),62.3,i,i,i,i
Cc1ccc2cc(CN(CCCN(C)C)C(=S)NCc3ccccc3)c(=O)[nH]c2c1C,94.7,i,i,i,i
O=C(O)c1ccc(-c2ccc(-c3ccccc3)cc2)s1,nt,i,-51,nt,i
CCC(C)(C)n1nnnc1C(c1cccnc1)N1CCCc2ccccc21 (stereo not given),i,i,i,i,i
Cc1ccc(N2CCN(S(=O)(=O)c3ccc(F)c(C)c3)CC2)c(C)c1,i,i,i,i,i
CCN(c1ccc(N=Cc2c(O)n(Cc3ccc(OC)cc3)c(=O)c3ccccc23)cc1)C(C)C,i,nt,nt,i,nt
COc1ccc(-n2c(=S)[nH]c3cc(C(=O)Nc4cc(C(N)=O)ccc4OC)ccc3c2=O)c(OC)c1,nt,i,i,nt,i
O=C(NCCNc1ccc([N+](=O)[O-])cc1)c1cccc(Br)c1,i,i,i,i,i
CN(C)c1ccc(/C=N/NC(=O)c2ccc3c(c2)OCCO3)cc1,nt,i,-55.3,nt,i

# Source: PubChem BioAssay (several laboratories)
